Assay results taken from PMC4691888 (Genes & Development, 2015).
Substitutions are numbered along the chain they refer to. Blank lines part the entries; values can stand above or below the molecule they belong to. No end group written: not given here. Me2 = α-N-dimethylated N-terminal residue

Key:
human NRMT1 [1] = biological target: T1, human NRMT1 (Homo sapiens, UniProt Q9BV86); test: Histone peptide methylation profiling by NRMT1; type: biochemical; conditions: nine-residue N-terminal histone peptides; MALDI-TOF MS
T1 sequence (Q9BV86 1-223): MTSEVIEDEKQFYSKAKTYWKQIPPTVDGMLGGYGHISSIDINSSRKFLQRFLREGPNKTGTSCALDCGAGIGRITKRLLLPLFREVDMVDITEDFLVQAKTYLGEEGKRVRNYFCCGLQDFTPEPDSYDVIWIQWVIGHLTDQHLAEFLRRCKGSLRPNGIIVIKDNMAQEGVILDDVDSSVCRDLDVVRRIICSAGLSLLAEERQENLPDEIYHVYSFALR
Procedure, shortened: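 Wild-type human NRMT1, produced recombinantly in E. coli and purified as a His-tagged protein, incubated with native or mutant peptide substrates for 5 h. Methylated products detected by MALDI-TOF MS and scored semi-quantitatively by relative abundance of each methylation state (full or half abundance), with not-detected products recorded as ND.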

human NRMT1 (human) = human NRMT1 (human) (UniProt Q9BV86); test: thermofluor shift assay
human NRMT1 [2] = biological target: T1, human NRMT1; test: MALDI-TOF MS-based methylation assay of native and mutant CENP-A; type: biochemical; conditions: 5 h incubation, CENP-A (1-9) peptides
Procedure, shortened: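 Recombinant His-tagged human NRMT1, expressed in E. coli and purified, incubated 5 h with native or mutant CENP-A peptides. Methylated products detected by MALDI-TOF mass spectrometry. Abundance of each methylation state scored semi-quantitatively (full or half abundance levels); products not detected are recorded as ND.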

human NRMT1 [3] = biological target: T1, human NRMT1; test: Thermofluor shift assay; type: binding; conditions: CENP-A (1-9) peptides, 360 μM; 1 mg/mL NRMT1, 180 μM SAH, pH 8.0
human NRMT1 [4] = biological target: T1, human NRMT1; conditions: ref Okada et al. 2007; Tooley et al. 2010; Bailey et al. 2013; cited from earlier work
human NRMT1 D180N = biological target: T2, human NRMT1 D180N (human, UniProt Q9BV86 1-223, D180N); test: cell-based or functional assay
T2 sequence: T1 sequence (Q9BV86 1-223) with D180N

human NRMT1 [5] = biological target: T3, human NRMT1 (human, UniProt Q9BV86 1-223); test: ITC
T3 sequence (looked up): T1 sequence (Q9BV86 1-223)

human NRMT1 [6] = biological target: T3, human NRMT1; test: thermofluor shift assay

- methylation by NRMT1, in words (human NRMT1 [1]): dimethylation
Molecule: PPKTSGKAA [DmH2B (fruit fly)]

- Tm of the NRMT1–CENP-A complex (human NRMT1 (human)): 49 °C
Molecule: α-N-monomethylated CENP-A peptide

- Tm increase (stabilization) compared with NRMT1-SAH binary complex (human NRMT1 [3]): 3 °C
Molecule: (G1S)PRRRSRKP
- methylation capacity / state preference, in words (human NRMT1 [2]): α-N-monomethylation being the major product form

- Tm of the NRMT1–CENP-A complex (human NRMT1 (human)): 50 °C
Molecule: α-N-trimethylated CENP-A peptide

- methylation capacity / state preference, in words (human NRMT1 [2]): full state
- Tm increase (stabilization) compared with NRMT1-SAH binary complex (human NRMT1 [3]): 5.5 °C
Molecule: (G1P)PRRRSRKP

- in vitro methylation assay of CENP-A, drop of activity against wild-type enzyme (human NRMT1 D180N): ~4 fold
Molecule: GPRRRSRKP [CENP-A (1–9) peptide, unmodified]

- Kd (human NRMT1 [5]): 0.39 µM
- dH (human NRMT1 [5]): -49.4 kJ/mol
Molecule: Me2-GPRRRSRKP [α-N-dimethylated CENP-A (1–9) peptide]
- Tm of the NRMT1–CENP-A complex (human NRMT1 [6]): 52.5 °C

Further lines, the molecule ahead of its results:

Molecule: (G1A)PRRRSRKP
- methylation capacity / state preference, in words (human NRMT1 [2]): full state
- Tm increase (stabilization) compared with NRMT1-SAH binary complex (human NRMT1 [3]): 1.5 °C

Molecule: myosin light chain 3: reported NRMT1 substrate protein
- reported NRMT1 substrate, in words (human NRMT1 [4]): reported NRMT1 substrates

B1: myosin light chain 2: reported NRMT1 substrate protein (protein, UniProt P10916 2-166, looked up)
Myosin regulatory light chain …: APKKAKKRAGGANSNVFSMFEQTQIQEFKEAFTIMDQNRDGFIDKNDLRDTFAALGRVNVKNEEIDEMIKEAPGPINFTVFLTMFGEKLKGADPEETILNAFKVFDPEGKGVLKADYVREMLTTQAERFSKEEVDQMFAAFPPDVTGNLDYKNLVHIITHGEEKD
- reported NRMT1 substrate, in words (human NRMT1 [4]): reported NRMT1 substrates

B2: regulator of chromosome condensation 1 (RCC1): reported NRMT1 substrate protein (protein, UniProt P18754 2-421, looked up)
Regulator of chromosome …: SPKRIAKRRSPPADAIPKSKKVKVSHRSHSTEPGLVLTLGQGDVGQLGLGENVMERKKPALVSIPEDVVQAEAGGMHTVCLSKSGQVYSFGCNDEGALGRDTSVEGSEMVPGKVELQEKVVQVSAGDSHTAALTDDGRVFLWGSFRDNNGVIGLLEPMKKSMVPVQVQLDVPVVKVASGNDHLVMLTADGDLYTLGCGEQGQLGRVPELFANRGGRQGLERLLVPKCVMLKSRGSRGHVRFQDAFCGAYFTFAISHEGHVYGFGLSNYHQLGTPGTESCFIPQNLTSFKNSTKSWVGFSGGQHHTVCMDSEGKAYSLGRAEYGRLGLGEGAEEKSIPTLISRLPAVSSVACGASVGYAVTKDGRVFAWGMGTNYQLGTGQDEDAWSPVEMMGKQLENRVVLSVSSGGQHTVLLVKDKEQS
- reported NRMT1 substrate, in words (human NRMT1 [4]): reported NRMT1 substrates

B3: retinoblastoma protein: reported NRMT1 substrate protein (protein, UniProt P06400 2-928, looked up)
Retinoblastoma-associated …: PPKTPRKTAATAAAAAAEPPAPPPPPPPEEDPEQDSGPEDLPLVRLEFEETEEPDFTALCQKLKIPDHVRERAWLTWEKVSSVDGVLGGYIQKKKELWGICIFIAAVDLDEMSFTFTELQKNIEISVHKFFNLLKEIDTSTKVDNAMSRLLKKYDVLFALFSKLERTCELIYLTQPSSSISTEINSALVLKVSWITFLLAKGEVLQMEDDLVISFQLMLCVLDYFIKLSPPMLLKEPYKTAVIPINGSPRTPRRGQNRSARIAKQLENDTRIIEVLCKEHECNIDEVKNVYFKNFIPFMNSLGLVTSNGLPEVENLSKRYEEIYLKNKDLDARLFLDHDKTLQTDSIDSFETQRTPRKSNLDEEVNVIPPHTPVRTVMNTIQQLMMILNSASDQPSENLISYFNNCTVNPKESILKRVKDIGYIFKEKFAKAVGQGCVEIGSQRYKLGVRLYYRVMESMLKSEEERLSIQNFSKLLNDNIFHMSLLACALEVVMATYSRSTSQNLDSGTDLSFPWILNVLNLKAFDFYKVIESFIKAEGNLTREMIKHLERCEHRIMESLAWLSDSPLFDLIKQSKDREGPTDHLESACPLNLPLQNNHTAADMYLSPVRSPKKKGSTTRVNSTANAETQATSAFQTQKPLKSTSLSLFYKKVYRLAYLRLNTLCERLLSEHPELEHIIWTLFQHTLQNEYELMRDRHLDQIMMCSMYGICKVKNIDLKFKIIVTAYKDLPHAVQETFKRVLIKEEEYDSIIVFYNSVFMQRLKTNILQYASTRPPTLSPIPHIPRSPYKFPSSPLRIPGGNIYISPLKSPYKISEGLPTPTKMTPRSRILVSIGESFGTSEKFQKINQMVCNSDRVLKRSAEGSNPPKPLKKLRFDIEGSDEADGSKHLPGESKFQQKLAEMTSTRTRMQKQKMNDSMDTSNKEEK
- reported NRMT1 substrate, in words (human NRMT1 [4]): reported NRMT1 substrates

B4: kelch-like protein 31: reported NRMT1 substrate protein (protein, UniProt Q9H511 2-634, looked up)
Kelch-like protein 31: APKKKIVKKNKGDINEMTIIVEDSPLNKLNALNGLLEGGNGLSCISSELTDASYGPNLLEGLSKMRQENFLCDLVIGTKTKSFDVHKSVMASCSEYFYNILKKDPSIQRVDLNDISPLGLATVIAYAYTGKLTLSLYTIGSIISAAVYLQIHTLVKMCSDFLIREMSVENCMYVVNIAETYSLKNAKAAAQKFIRDNFLEFAESDQFMKLTFEQINELLIDDDLQLPSEIVAFQIAMKWLEFDQKRVKYAADLLSNIRFGTISAQDLVNYVQSVPRMMQDADCHRLLVDAMNYHLLPYHQNTLQSRRTRIRGGCRVLVTVGGRPGLTEKSLSRDILYRDPENGWSKLTEMPAKSFNQCVAVMDGFLYVAGGEDQNDARNQAKHAVSNFCRYDPRFNTWIHLASMNQKRTHFSLSVFNGLVYAAGGRNAEGSLASLECYVPSTNQWQPKTPLEVARCCHASAVADGRVLVTGGYIANAYSRSVCAYDPASDSWQELPNLSTPRGWHCAVTLSDRVYVMGGSQLGPRGERVDVLTVECYSPATGQWSYAAPLQVGVSTAGVSALHGRAYLVGGWNEGEKKYKKCIQCFSPELNEWTEDDELPEATVGVSCCTLSMPNNVTRESRASSVSSVPVSI
- reported NRMT1 substrate, in words (human NRMT1 [4]): reported NRMT1 substrates

B5: CENP-B: reported NRMT1 substrate protein (protein, UniProt P07199 2-599, looked up)
Major centromere autoantigen B: GPKRRQLTFREKSRIIQEVEENPDLRKGEIARRFNIPPSTLSTILKNKRAILASERKYGVASTCRKTNKLSPYDKLEGLLIAWFQQIRAAGLPVKGIILKEKALRIAEELGMDDFTASNGWLDRFRRRHGVVSCSGVARARARNAAPRTPAAPASPAAVPSEGSGGSTTGWRAREEQPPSVAEGYASQDVFSATETSLWYDFLPDQAAGLCGGDGRPRQATQRLSVLLCANADGSEKLPPLVAGKSAKPRAGQAGLPCDYTANSKGGVTTQALAKYLKALDTRMAAESRRVLLLAGRLAAQSLDTSGLRHVQLAFFPPGTVHPLERGVVQQVKGHYRQAMLLKAMAALEGQDPSGLQLGLTEALHFVAAAWQAVEPSDIAACFREAGFGGGPNATITTSLKSEGEEEEEEEEEEEEEEGEGEEEEEEGEEEEEEGGEGEELGEEEEVEEEGDVDSDEEEEEDEESSSEGLEAEDWAQGVVEAGGSFGAYGAQEEAQCPTLHFLEGGEDSDSDSEEEDDEEEDDEDEDDDDDEEDGDEVPVPSFGEAMAYFAMVKRYLTSFPIDDRVQSHILHLEHDLVHVTRKNHARQAGVRGLGHQS
- reported NRMT1 substrate, in words (human NRMT1 [4]): reported NRMT1 substrates
